Measured values published in ChEMBL document CHEMBL4400523, “Synthesis of novel pyrido[1,2-c]pyrimidine derivatives with rigidized tryptamine moiety as potential SSRI and 5-HT1A receptor ligands” (Eur J Med Chem, 2019).
Activity calls are given as the source filed them. The calls are words filed in the database; no cut-off is given here.

Legend:
[1] = target: T1, 5-hydroxytryptamine receptor 1A (Homo sapiens, UniProt P08908); assay: Displacement of [3H]-8-OH-DPAT from recombinant human 5HT1A receptor expressed in CHO cell membranes measured after 60 mins by microbeta scintillation counting analysis
T1 sequence (P08908 whole entry): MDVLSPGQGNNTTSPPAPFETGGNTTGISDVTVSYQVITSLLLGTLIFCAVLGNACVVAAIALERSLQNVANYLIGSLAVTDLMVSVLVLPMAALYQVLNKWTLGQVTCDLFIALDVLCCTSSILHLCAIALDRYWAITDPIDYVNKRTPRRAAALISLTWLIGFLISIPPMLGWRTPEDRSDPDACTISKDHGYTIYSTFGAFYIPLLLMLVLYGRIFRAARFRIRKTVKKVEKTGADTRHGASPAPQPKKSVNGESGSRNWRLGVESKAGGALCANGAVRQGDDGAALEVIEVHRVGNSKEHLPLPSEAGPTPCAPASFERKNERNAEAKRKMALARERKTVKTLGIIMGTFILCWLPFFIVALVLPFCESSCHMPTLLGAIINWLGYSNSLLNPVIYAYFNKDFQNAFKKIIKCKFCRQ

[2] = target: Sodium-dependent serotonin transporter (Rattus norvegicus, UniProt P31652); assay: Displacement of [3H]-citalopram from SERT in rat cortex tissue measured after 60 mins by microbeta scintillation counting analysis
Chain of Sodium-dependent serotonin transporter (P31652 whole entry): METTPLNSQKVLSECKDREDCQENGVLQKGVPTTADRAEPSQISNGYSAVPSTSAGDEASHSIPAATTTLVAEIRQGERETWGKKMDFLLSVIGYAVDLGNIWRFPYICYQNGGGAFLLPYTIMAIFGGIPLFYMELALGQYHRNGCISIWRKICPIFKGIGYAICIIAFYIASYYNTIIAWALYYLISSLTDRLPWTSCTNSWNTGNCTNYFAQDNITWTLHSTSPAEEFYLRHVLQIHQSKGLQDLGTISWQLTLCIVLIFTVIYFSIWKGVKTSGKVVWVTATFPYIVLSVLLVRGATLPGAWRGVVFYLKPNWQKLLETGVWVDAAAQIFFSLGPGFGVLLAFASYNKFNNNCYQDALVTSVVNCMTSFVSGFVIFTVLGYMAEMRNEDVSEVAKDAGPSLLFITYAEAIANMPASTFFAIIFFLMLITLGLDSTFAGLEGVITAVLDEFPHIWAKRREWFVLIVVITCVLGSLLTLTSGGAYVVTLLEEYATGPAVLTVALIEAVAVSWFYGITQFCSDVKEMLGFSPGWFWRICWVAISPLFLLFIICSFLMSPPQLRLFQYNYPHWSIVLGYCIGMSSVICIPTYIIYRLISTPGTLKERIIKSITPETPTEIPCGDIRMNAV
In short: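 Rat cortex tissue suspension with 1.0 nM [3H]-citalopram in 50 mM Tris pH 7.7, 150 mM NaCl, 5 mM KCl. Incubated 60 min at 24 °C, in duplicate. GF/B filtration, scintillation counting. One-site fit, Ki via Cheng–Prusoff with in-house Kd.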

[3] = target: 5-hydroxytryptamine receptor 2A (Homo sapiens, UniProt P28223); assay: Displacement of [3H]-ketanserin from recombinant human 5HT2A receptor expressed in HEK293 cells measured after 1.5 hrs by microbeta scintillation counting analysis; type: cell-based
Chain of 5-hydroxytryptamine receptor 2A (P28223 whole entry): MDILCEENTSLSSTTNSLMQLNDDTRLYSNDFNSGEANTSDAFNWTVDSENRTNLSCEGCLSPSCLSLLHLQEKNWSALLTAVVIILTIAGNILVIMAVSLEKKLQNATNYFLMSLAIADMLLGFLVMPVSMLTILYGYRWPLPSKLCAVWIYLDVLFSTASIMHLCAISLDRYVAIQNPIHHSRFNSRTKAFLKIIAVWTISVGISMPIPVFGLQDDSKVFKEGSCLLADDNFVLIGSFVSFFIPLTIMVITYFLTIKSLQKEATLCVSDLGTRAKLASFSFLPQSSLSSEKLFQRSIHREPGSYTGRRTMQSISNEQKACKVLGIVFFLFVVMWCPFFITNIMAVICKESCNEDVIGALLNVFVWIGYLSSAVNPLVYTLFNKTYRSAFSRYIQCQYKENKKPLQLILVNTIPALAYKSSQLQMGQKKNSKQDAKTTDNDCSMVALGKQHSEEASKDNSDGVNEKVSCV

[4] = target: 5-hydroxytryptamine receptor 6 (Homo sapiens, UniProt P50406); assay: Displacement of [3H]-LSD from recombinant human 5HT6 receptor expressed in HEK293 cells measured after 1 hr by microbeta scintillation counting analysis; type: cell-based
Chain of 5-hydroxytryptamine receptor 6 (P50406 whole entry): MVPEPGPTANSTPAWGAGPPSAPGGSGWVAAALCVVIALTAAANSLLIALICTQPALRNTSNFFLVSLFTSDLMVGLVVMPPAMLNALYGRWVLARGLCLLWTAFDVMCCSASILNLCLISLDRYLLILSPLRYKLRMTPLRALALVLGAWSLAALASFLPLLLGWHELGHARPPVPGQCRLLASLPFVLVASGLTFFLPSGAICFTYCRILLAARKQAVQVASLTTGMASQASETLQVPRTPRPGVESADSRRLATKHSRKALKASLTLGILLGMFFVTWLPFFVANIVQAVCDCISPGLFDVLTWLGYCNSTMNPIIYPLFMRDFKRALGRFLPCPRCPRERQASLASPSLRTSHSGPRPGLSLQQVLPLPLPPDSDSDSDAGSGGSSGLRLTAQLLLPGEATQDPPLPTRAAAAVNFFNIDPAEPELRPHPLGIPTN

[5] = target: 5-hydroxytryptamine receptor 7 (Homo sapiens, UniProt P34969); assay: Displacement of [3H]-5-CT from recombinant human 5HT7 receptor expressed in HEK293 cells measured after 1 hr by microbeta scintillation counting analysis; type: cell-based
Chain of 5-hydroxytryptamine receptor 7 (P34969 whole entry): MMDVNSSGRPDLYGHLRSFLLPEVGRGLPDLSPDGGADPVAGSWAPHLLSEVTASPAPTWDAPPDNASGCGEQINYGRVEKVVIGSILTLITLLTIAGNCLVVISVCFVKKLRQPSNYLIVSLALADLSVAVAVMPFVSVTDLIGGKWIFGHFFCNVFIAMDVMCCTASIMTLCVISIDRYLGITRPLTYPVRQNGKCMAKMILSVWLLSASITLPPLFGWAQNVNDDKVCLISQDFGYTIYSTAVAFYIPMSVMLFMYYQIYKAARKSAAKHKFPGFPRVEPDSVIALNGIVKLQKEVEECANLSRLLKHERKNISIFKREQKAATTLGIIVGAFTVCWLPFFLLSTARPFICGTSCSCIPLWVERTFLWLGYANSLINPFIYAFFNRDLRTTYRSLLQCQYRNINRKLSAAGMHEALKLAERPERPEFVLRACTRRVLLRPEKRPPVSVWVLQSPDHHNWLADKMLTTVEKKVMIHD

D(2) dopamine receptor = D(2) dopamine receptor (Homo sapiens, UniProt P14416); assay: Displacement of [3H]-raclopride from recombinant human D2 receptor expressed in HEK293 cells measured after 1 hr by microbeta scintillation counting analysis; type: cell-based
Chain of D(2) dopamine receptor (P14416 whole entry): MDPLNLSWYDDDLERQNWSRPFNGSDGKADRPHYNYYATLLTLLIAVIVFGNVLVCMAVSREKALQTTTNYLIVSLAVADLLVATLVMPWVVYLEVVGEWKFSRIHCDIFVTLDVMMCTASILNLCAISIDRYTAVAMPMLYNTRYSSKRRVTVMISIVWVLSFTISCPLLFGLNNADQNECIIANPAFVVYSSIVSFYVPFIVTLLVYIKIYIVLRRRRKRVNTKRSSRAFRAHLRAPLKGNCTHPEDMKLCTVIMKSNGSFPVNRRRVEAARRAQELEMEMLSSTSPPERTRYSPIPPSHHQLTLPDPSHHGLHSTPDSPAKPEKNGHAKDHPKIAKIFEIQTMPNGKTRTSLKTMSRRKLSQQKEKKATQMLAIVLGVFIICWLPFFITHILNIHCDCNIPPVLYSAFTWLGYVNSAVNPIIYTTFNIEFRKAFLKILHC

Mus musculus [6] = assay: Induction of hypothermia in CD-1 mouse assessed as change in body temperature at 5 mg/kg, ip measured after 30 mins by thermometric method; type: functional, organism-based
In short: (§1)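 Male CD-1 mice (23–40 g), 6–8 per dose, given compound ip in 10% aqueous DMSO (10 mL/kg). Rectal temperature was read by thermometer 30, 60, 90 and 120 min after dosing. Results are expressed as change from basal temperature at experiment start. Analysis by Dunnett's test.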

Mus musculus [7] = assay: Induction of hypothermia in CD-1 mouse assessed as change in body temperature at 20 mg/kg, ip measured after 30 mins by thermometric method; type: functional, organism-based; in short: as §1
Mus musculus [8] = assay: Induction of hypothermia in CD-1 mouse assessed as change in body temperature at 5 mg/kg, ip measured after 60 mins by thermometric method; type: functional, organism-based; in short: as §1
Mus musculus [9] = assay: Induction of hypothermia in CD-1 mouse assessed as change in body temperature at 20 mg/kg, ip measured after 60 mins by thermometric method; type: functional, organism-based; in short: as §1
Mus musculus [10] = assay: Induction of hypothermia in CD-1 mouse assessed as change in body temperature at 5 mg/kg, ip measured after 90 mins by thermometric method; type: functional, organism-based; in short: as §1
Mus musculus [11] = assay: Induction of hypothermia in CD-1 mouse assessed as change in body temperature at 20 mg/kg, ip measured after 90 mins by thermometric method; type: functional, organism-based; in short: as §1
Mus musculus [12] = assay: Induction of hypothermia in CD-1 mouse assessed as change in body temperature at 5 mg/kg, ip measured after 120 mins by thermometric method; type: functional, organism-based; in short: as §1
Mus musculus [13] = assay: Induction of hypothermia in CD-1 mouse assessed as change in body temperature at 20 mg/kg, ip measured after 120 mins by thermometric method; type: functional, organism-based; in short: as §1
Mus musculus [14] = assay: Inhibition of 8-OH-DPAT-induced hypothermia in CD-1 mouse assessed change in body temperature at 20 mg/kg, ip measured after 15 mins by thermometric method (reference value: -1.9 +/- 0.2 deg C); type: functional, organism-based
Mus musculus [15] = assay: Inhibition of 8-OH-DPAT-induced hypothermia in CD-1 mouse assessed change in body temperature at 20 mg/kg, ip measured after 30 mins by thermometric method (reference value: -2.4 +/- 0.2 deg C); type: functional, organism-based
Mus musculus [16] = assay: Inhibition of 8-OH-DPAT-induced hypothermia in CD-1 mouse assessed change in body temperature at 20 mg/kg, ip measured after 45 mins by thermometric method (reference value: -2.6 +/- 0.2 deg C); type: functional, organism-based
Mus musculus [17] = assay: Inhibition of 8-OH-DPAT-induced hypothermia in CD-1 mouse assessed change in body temperature at 20 mg/kg, ip measured after 60 mins by thermometric method (reference value: -2.4 +/- 0.3 deg C); type: functional, organism-based
[18] = Half life in human liver microsomes at 1 uM by LC-MS analysis; type: ADME, Microsome
In short: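 Compound at 1 μM incubated at 37 °C with 1 mg/mL pooled human liver microsomes and 100 μM NADPH in 0.1 M potassium phosphate pH 7.4, after 5-min preincubation. Samples taken at 0, 5, 10, 15, 30 min and quenched in ice-cold acetonitrile with buspirone internal standard. No-NADPH controls were run. Parent measured by LC-ESI(+)-MS of [M+H+]; half-life reported.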

Mus musculus [19] = assay: Induction of hypothermia in CD-1 mouse assessed as change in body temperature at 20 mg/kg, ip measured after 30 mins in presence of WAY100635 by thermometric method; type: functional, organism-based
Mus musculus [20] = assay: Induction of hypothermia in CD-1 mouse assessed as change in body temperature at 20 mg/kg, ip measured after 60 mins in presence of WAY100635 by thermometric method; type: functional, organism-based
Mus musculus [21] = assay: Antidepressant-like activity in CD-1 mouse assessed as decrease in immobility time at 20 mg/kg, ip measured after 30 mins by forced swim test; type: functional, organism-based
In short: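 Male CD-1 mice (23–40 g), 6–8 per dose, given test agent ip in 10% aqueous DMSO (10 mL/kg) 30 min before test. Mice were placed singly in glass cylinders (25 cm high, 10 cm diameter) holding 20 cm water at 23 °C for 6 min. Immobility (passive floating) was timed over the last 4 min after a 2-min adaptation. Analysis by Dunnett's test.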

Structure (SMILES) | Ki [1] [nM] | Ki [2] [nM] | other results
COc1ccc2[nH]cc(C3CCCN(CCCCn4c(=O)c(-c5ccc(F)cc5)c5ccccn5c4=O)C3)c2c1 (stereo not given) | 281 | 192 | –
COc1ccccc1-c1c(=O)n(CCCCN2CCCC(c3c[nH]c4ccc(F)cc34)C2)c(=O)n2ccccc12 (stereo not given) | 80 | 118 | –
Cc1ccc(-c2c(=O)n(CCCCN3CCCC(c4c[nH]c5ccccc45)C3)c(=O)n3ccccc23)cc1 (stereo not given) | 63 | 207 | –
O=c1c(-c2ccc(F)cc2)c2ccccn2c(=O)n1CCCCN1CCCC(c2c[nH]c3ccccc23)C1 (stereo not given) | 46 | 46 | Ki [3]: 435 nM; Ki [4]: 697 nM; Ki [5]: 1440 nM; Ki (D(2) dopamine receptor): 963 nM; deltaT (Mus musculus [6]): 0.4 °C; deltaT (Mus musculus [7]): -0.2 °C; deltaT (Mus musculus [8]): 0.4 °C; deltaT (Mus musculus [9]): 0.5 °C; deltaT (Mus musculus [10]): 0.3 °C; deltaT (Mus musculus [11]): 0.2 °C; deltaT (Mus musculus [12]): 0.2 °C; deltaT (Mus musculus [13]): 0.1 °C; deltaT (Mus musculus [14]): -1.2 °C; deltaT (Mus musculus [15]): -1.2 °C; deltaT (Mus musculus [16]): -1.3 °C; deltaT (Mus musculus [17]): -1.3 °C; half-life at 1 µM [18]: 5.53 min
O=c1c(-c2ccc(F)cc2)c2ccccn2c(=O)n1CCCCN1CCCC(c2c[nH]c3ccc(F)cc23)C1 (stereo not given) | 147 | 30 | –
O=c1c(-c2ccc(Cl)cc2)c2ccccn2c(=O)n1CCCCN1CCCC(c2c[nH]c3ccccc23)C1 (stereo not given) | 294 | 82 | –
COc1ccc2[nH]cc(C3CCCN(CCCCn4c(=O)c(-c5ccccc5OC)c5ccccn5c4=O)C3)c2c1 (stereo not given) | 69 | 386 | –
COc1ccc2[nH]cc(C3CCCN(CCCCn4c(=O)c(-c5ccccc5Cl)c5ccccn5c4=O)C3)c2c1 (stereo not given) | 176 | 459 | –
O=c1c(-c2ccccc2Cl)c2ccccn2c(=O)n1CCCCN1CCCC(c2c[nH]c3ccccc23)C1 (stereo not given) | 50 | 103 | –
COc1ccc2[nH]cc(C3CCCN(CCCCn4c(=O)c(-c5ccc(Cl)cc5)c5ccccn5c4=O)C3)c2c1 (stereo not given) | 257 | 490 | –
COc1ccc2[nH]cc(C3CCCN(CCCCn4c(=O)c(-c5ccccc5F)c5ccccn5c4=O)C3)c2c1 (stereo not given) | 130 | 1670 | –
Cc1ccccc1-c1c(=O)n(CCCCN2CCCC(c3c[nH]c4ccc(F)cc34)C2)c(=O)n2ccccc12 (stereo not given) | 376 | 338 | –
COc1ccc2[nH]cc(C3CCCN(CCCCn4c(=O)c(-c5ccccc5C)c5ccccn5c4=O)C3)c2c1 (stereo not given) | 476 | 87 | –
O=c1c(-c2ccccc2F)c2ccccn2c(=O)n1CCCCN1CCCC(c2c[nH]c3ccccc23)C1 (stereo not given) | 53 | 240 | –
COc1ccc2[nH]cc(C3CCCN(CCCCn4c(=O)c(-c5ccc(C)cc5)c5ccccn5c4=O)C3)c2c1 (stereo not given) | 333 | 173 | –
Cc1ccccc1-c1c(=O)n(CCCCN2CCCC(c3c[nH]c4ccccc34)C2)c(=O)n2ccccc12 (stereo not given) | 102 | 76 | –
COc1ccc(-c2c(=O)n(CCCCN3CCCC(c4c[nH]c5ccc(F)cc45)C3)c(=O)n3ccccc23)cc1 (stereo not given) | 140 | 27 | –
Cc1ccc(-c2c(=O)n(CCCCN3CCCC(c4c[nH]c5ccc(F)cc45)C3)c(=O)n3ccccc23)cc1 (stereo not given) | 136 | 135 | –
COc1ccc(-c2c(=O)n(CCCCN3CCCC(c4c[nH]c5ccccc45)C3)c(=O)n3ccccc23)cc1 (stereo not given) | 42 | 41 | Ki [3]: 21 nM; Ki [4]: 1710 nM; Ki [5]: 1920 nM; Ki (D(2) dopamine receptor): 1130 nM; deltaT (Mus musculus [6]): 0.3 °C; deltaT (Mus musculus [7]): -1.6 °C; deltaT (Mus musculus [8]): 0.4 °C; deltaT (Mus musculus [9]): 0.3 °C; deltaT (Mus musculus [10]): 0.4 °C; deltaT (Mus musculus [11]): 0 °C; deltaT (Mus musculus [12]): 0.5 °C; deltaT (Mus musculus [13]): 0.3 °C; deltaT (Mus musculus [19]): -1.4 °C; deltaT (Mus musculus [20]): -0.7 °C; half-life at 1 µM [18]: 7.4 min
O=c1c(-c2ccc(Cl)cc2)c2ccccn2c(=O)n1CCCCN1CCCC(c2c[nH]c3ccc(F)cc23)C1 (stereo not given) | 155 | 86 | –
COc1ccccc1-c1c(=O)n(CCCCN2CCCC(c3c[nH]c4ccccc34)C2)c(=O)n2ccccc12 (stereo not given) | 132 | 411 | –
COc1ccc2[nH]cc(C3CCCN(CCCCn4c(=O)c(-c5ccccc5)c5ccccn5c4=O)C3)c2c1 (stereo not given) | 261 | 248 | –
O=c1c(-c2ccccc2Cl)c2ccccn2c(=O)n1CCCCN1CCCC(c2c[nH]c3ccc(F)cc23)C1 (stereo not given) | 378 | 255 | –
O=c1c(-c2ccccc2F)c2ccccn2c(=O)n1CCCCN1CCCC(c2c[nH]c3ccc(F)cc23)C1 (stereo not given) | 218 | 115 | –
O=c1c(-c2ccccc2)c2ccccn2c(=O)n1CCCCN1CCCC(c2c[nH]c3ccccc23)C1 (stereo not given) | 22 | 68 | Ki [3]: 433 nM; Ki [4]: 435 nM; Ki [5]: 1110 nM; Ki (D(2) dopamine receptor): 17700 nM; deltaT (Mus musculus [6]): -0.1 °C; deltaT (Mus musculus [7]): -0.9 °C; deltaT (Mus musculus [8]): -0.4 °C; deltaT (Mus musculus [9]): -0.3 °C; deltaT (Mus musculus [10]): -0.5 °C; deltaT (Mus musculus [11]): 0.1 °C; deltaT (Mus musculus [12]): -0.8 °C; deltaT (Mus musculus [13]): 0.2 °C; deltaT (Mus musculus [19]): 0 °C; deltaT (Mus musculus [20]): 0.1 °C; Activity (Mus musculus [21]): inactive; half-life at 1 µM [18]: 6.12 min
O=c1c(-c2ccccc2)c2ccccn2c(=O)n1CCCCN1CCCC(c2c[nH]c3ccc(F)cc23)C1 (stereo not given) | 209 | 8 | –
